Most compounds without a hit are left out; they make up all but 3.8% or so of the library.
KCNQ1 block: inhibitors of human KCNQ1 channel, primary screen, cell-based, thallium flux, high-throughput; hit rate 1.3% among 310,000; B-score at 10 µM; Potassium voltage-gated channel subfamily KQT member 1 (Homo sapiens), P51787; CHO-K1 KCNQ1, FluxOR thallium flux fluorescence; hits give high values;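 active means compounds whose thallium flux B-score, printed positive for inhibition, exceeds three library SD while starting fluorescence stays within three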;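 further: channel opened by potassium depolarization with thallium stimulus after 20 min compound exposure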
Target sequence (P51787 whole entry, looked up): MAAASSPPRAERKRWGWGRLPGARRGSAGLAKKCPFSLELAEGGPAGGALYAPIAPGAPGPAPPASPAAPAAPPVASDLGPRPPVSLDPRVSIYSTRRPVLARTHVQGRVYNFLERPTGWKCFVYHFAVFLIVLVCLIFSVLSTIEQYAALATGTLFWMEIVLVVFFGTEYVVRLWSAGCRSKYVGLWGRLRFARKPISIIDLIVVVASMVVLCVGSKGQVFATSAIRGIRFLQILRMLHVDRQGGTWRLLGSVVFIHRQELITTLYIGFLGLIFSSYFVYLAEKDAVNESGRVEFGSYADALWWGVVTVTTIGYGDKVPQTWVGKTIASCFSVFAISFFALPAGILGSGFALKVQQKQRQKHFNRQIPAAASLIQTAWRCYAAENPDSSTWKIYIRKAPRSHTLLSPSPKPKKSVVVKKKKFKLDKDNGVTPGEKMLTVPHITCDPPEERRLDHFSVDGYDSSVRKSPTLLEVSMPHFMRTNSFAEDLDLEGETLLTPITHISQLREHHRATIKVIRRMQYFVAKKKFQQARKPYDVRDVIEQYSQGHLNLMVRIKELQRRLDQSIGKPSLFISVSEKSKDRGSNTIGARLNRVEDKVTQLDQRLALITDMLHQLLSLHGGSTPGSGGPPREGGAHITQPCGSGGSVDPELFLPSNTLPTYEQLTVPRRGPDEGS
KCNQ1 pot: potentiators or activators of KCNQ1 channel, primary screen, cell-based, thallium flux, high-throughput | CHO-K1 KCNQ1, thallium flux FluxOR fluorescence; hits give high values | B-score at 10 µM | AID 2648, 2010 | hit rate 0.35% among 310,000 | Potassium voltage-gated channel subfamily KQT member 1 (Homo sapiens), P51787;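 active means fluorescence ratio B-score, a plate-corrected score, at least three library SD, with initial intensity B-score within 5 SD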
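Test system: CHO-K1 cells stably expressing KCNQ1 / Medium: assay buffer / Also added: depolarizing K+/Tl+ stimulus, K2SO4 and Tl2SO4 each 12.5 mM in 5x stock / Incubation: 90 min dye loading and 20 min compound exposure, both at room temperature / Signal: thallium influx via FluxOR fluorescence, kinetic imaging / Evaluation: B score of baseline-normalized fluorescence ratio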
hERG rescue: hERG rescue from dofetilide block, primary screen, cell-based, CHO-hERG, FluxOR thallium flux, dofetilide IC70 | hit rate 0.51% among 310,000 | activation (rescue from dofetilide block), less the hit threshold, % at 10 µM | dofetilide IC70 present | Voltage-gated inwardly rectifying potassium channel KCNH2 (Homo sapiens), Q12809;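 active means activation above the mean of controls blocked by dofetilide plus 5 SD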;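 further: thallium influx through hERG after potassium depolarization seen as dye fluorescence rise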
KCNK9 inh: KCNK9 potassium channel inhibitors, primary screen, HEK293 cells, thallium flux; FluxOR thallium flux fluorescence; hits give low values; hit rate 1.2% among 310,000; B-score at 10 µM; Potassium channel subfamily K member 9 (Homo sapiens), Q9NPC2;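 active means ratio B-score over 3 SD below the library mean, with starting fluorescence within 5 SD of its mean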;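 further: negative B-score means less thallium flux so channel inhibition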
KCNK3 block: human KCNK3 channel inhibitors, primary screen, CHO cells, FluxOR thallium flux, B-score. FluxOR fluorescence; hits give low values. B-score at 10 µM. hit rate 0.84% among 340,000. AID 602410, 2012;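 active means B-score under library mean minus 4 SD, starting fluorescence ratio at most library mean plus 5 SD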;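 further: more negative B-score means stronger inhibition of thallium flux through KCNK3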
Kir21 inh: inhibitors of mouse Kir2.1 inward-rectifier potassium channel; hit rate 0.85% among 310,000; HEK293-Kir2.1, FluxOR thallium flux fluorescence; hits give low values; B-score at 10 µM; Inward rectifier potassium channel 2 (Mus musculus), P35561;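 active means fluorescence ratio B-score at or below minus 3 SD of library scores, with starting-brightness B-score within 2 SD, cut at about -4.2 in these data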;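 further: channel flux triggered by added potassium and thallium sulfate stimulus; B-score of peak minus minimum fluorescence over baseline after thallium stimulus; more negative B-score means stronger Kir2.1 block with less thallium influx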
KCNQ1 inh valid: KCNQ1 potassium channel inhibitors, confirmation, cell-based, Tl flux, duplicate. KCNQ1 cell line, FluxOR thallium flux fluorescence. inhibition, % at 10 µM. shares compounds with KCNQ1 block. AID 588353, 2011. hit rate 93% among 1,600;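 active means primary screen active, with duplicate mean exceeding buffer control mean plus 3 SD of buffer wells, cut at about 28% in these data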
CHO Tl flux: thallium flux effects in parental CHO cells, counter-screen for KCNQ1 inhibitor project, cell-based, Tl flux; hit rate 21% among 1,600; fluorescence ratio (Tl flux) at 10 µM; parental CHO-K1, FluxOR thallium flux fluorescence ratio; hits give low values; zero means no signal rise above baseline; shares compounds with KCNQ1 block; AID 588366, 2011;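 active means mean of duplicate thallium-flux fluorescence ratios in parental host cells more than 5 SD below the buffer control mean, cut at about 0.38 in these data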;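 further: ratio is peak minus minimum fluorescence divided by baseline fluorescence; actives read low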
KCNQ1 ephys val: KCNQ1 channel inhibitors, confirmation, orthogonal assay, cell-based, automated electrophysiology | shares compounds with KCNQ1 block | KCNQ1-CHO cells, automated patch clamp current | calls only at 10 µM | hit rate 20% among 490 | AID 624120, 2012;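 active means KCNQ1 current drop exceeding 3 SD of negative control wells, seen in both duplicate runs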;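 further: steady state current during a 2 s step from -80 to +40 mV; negative values mean current inhibition and positive values mean potentiation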
KCNQ2 inh: KCNQ2 channel inhibition, selectivity assay for KCNQ1 inhibitor project, cell-based; AID 651746, 2012; hit rate 71% among 1,600; KCNQ2 cells, FluxOR thallium flux fluorescence; inhibition, % at 10 µM; shares compounds with KCNQ1 block;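 active means mean percent inhibition of the KCNQ2 thallium signal more than 5 SD above the buffer-only control wells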;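 further: KCNQ2 expressed in CHO cells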
KCNQ1-KCNE1 inh: KCNQ1/KCNE1 channel inhibition, selectivity assay for KCNQ1 inhibitor project, CHO-K1 cells, thallium flux, FluxOR; shares compounds with KCNQ1 block; FluxOR thallium flux fluorescence; inhibition, % at 10 µM; hit rate 77% among 1,600; AID 652147, 2013;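 active means mean percent inhibition of duplicate wells above the buffer-only control mean plus 3 SD of those controls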
Numbers stand for hits; . = inactive; / = no result shown; + = active, no number.

SMILES	KCNQ1 block	KCNQ1 pot	hERG rescue	KCNK9 inh	KCNK3 block	Kir21 inh	KCNQ1 inh valid	CHO Tl flux	KCNQ2 inh	KCNQ1-KCNE1 inh	others
COc1cc(/C=C2\SC(=O)N(c3cccc(Cl)c3)C2=O)cc([N+](=O)[O-])c1O	/	/	/	/	.	/	/	/	/	/
O=C(NCCSc1c[nH]c2ccccc12)c1ccco1	.	.	.	.	.	.	/	/	/	/
COc1ccc(-c2noc(CNC(=O)CCN3C(=O)[C@H]4CC=CC[C@H]4C3=O)n2)cc1	.	.	.	.	.	.	/	/	/	/
Cc1cc(Cl)ccc1OC(C)C(=O)Nc1ccc(S(=O)(=O)N2CCOCC2)cc1 (configuration not stated)	.	.	.	.	.	.	/	/	/	/
COc1ccccc1NC(=O)Nc1nc(CC(=O)Nc2cc(F)ccc2F)cs1	.	.	.	.	.	.	/	/	/	/
CCc1oc2ccccc2c1C(=O)c1cc(Br)c(O)c(Br)c1	9	.	.	.	.	.	77.0	.	.	43.0%
Cc1ccc(Cl)cc1N1CCN(C(=O)CCCn2c(=O)c3cccn3c3cccnc32)CC1	6	.	.	.	.	.	97.5	.	106.7%	177.0%	KCNQ1 ephys val=.
CCOc1cc(S(=O)(=O)NCc2ccncc2)ccc1Cl	8	.	.	.	.	.	73.5	.	.	36.5%
N#Cc1ccc(NC(=S)Nc2ccccc2)cc1	7	.	.	.	.	.	.	.	.	55.5%
CCN(CC)C(=O)CSc1nc(N)c(C#N)c(-c2cccs2)c1C#N	.	.	.	.	.	.	/	/	/	/
Cc1cc(C)c(NC(=O)CNC(=O)c2cc([N+](=O)[O-])ccc2N2CCOCC2)c(C)c1	.	.	.	.	.	.	/	/	/	/
COc1ccc(-c2nc(C#N)c(NC(C)C)o2)cc1	.	.	.	.	.	.	/	/	/	/
CCOC(=O)c1ccc(CN(Cc2ccccc2)S(=O)(=O)c2cccc([N+](=O)[O-])c2)cc1	.	.	.	.	.	.	/	/	/	/
COc1ccc(/C=N/NC(=O)c2cc3c(ccc4ccccc43)o2)c(OC)c1	18	.	.	.	.	.	82.5	.	63.7%	170.5%
COc1ccc(NC(=O)c2sc3ncnc(N4CCN(c5ccccn5)CC4)c3c2C)cc1Cl	8	.	.	.	.	.	80.0	.	97.0%	108.0%
CC[C@@]1(O)C(=O)OCc2c1cc1n(c2=O)Cc2cc3c(CN(C)C)c(O)ccc3nc2-1	32	.	.	.	.	.	+	0.017	.	.
Cc1sc(NC(=O)c2sc3nc4c(C)cccc4cc3c2N)c(C#N)c1C	9	.	.	.	.	.	54	.	.	87%
O=[N+]([O-])c1ccc2nc(SCc3ccccc3Cl)sc2c1	15	.	.	.	.	.	106	.	117%	116%	KCNQ1 ephys val=.
CCOC(=O)C1(Cc2cccc(Cl)c2)CCCN(C(=O)c2cnn(CC)c2)C1 (configuration not stated)	.	.	.	.	.	.	/	/	/	/
C/C(=N\NC(=S)NCc1ccccc1)c1ccccc1	.	.	.	.	.	.	/	/	/	/
Cc1cc(C)c2nc(N3CCN(C)CC3)c(C#N)cc2c1	.	.	.	.	.	.	/	/	/	/
S=C(Nc1cccc(Cl)c1)NC1CCCCC1	8	.	.	.	.	.	50	.	60%	62%
Cc1ccc(S(=O)(=O)c2ccc([N+](=O)[O-])cn2)cc1	.	.	.	.	.	.	/	/	/	/
Cc1ccc(S(=O)(=O)CCC(=O)OCC(=O)N(C)c2ccccc2)cc1	/	/	/	/	.	/	/	/	/	/
O=C1c2ccccc2C(=O)N1CSc1nnc2c3ccccc3n(CCc3ccccc3)c2n1	6	.	.	.	.	.	42.5	.	77.7%	.
SMILES	KCNQ1 block	KCNQ1 pot	hERG rescue	KCNK9 inh	KCNK3 block	Kir21 inh	KCNQ1 inh valid	CHO Tl flux	KCNQ2 inh	KCNQ1-KCNE1 inh	others
Cc1ccc2nc3c(c(Nc4ccc(O)cc4)c2c1)CCC3	.	.	.	.	.	.	/	/	/	/
Clc1cc(Br)ccc1OCCCNCc1ccccc1	7	.	.	.	.	-10	67.5	.	90.0%	.
Cc1ccc(-c2nnn(C(C)C(=O)N3c4ccccc4CCc4ccccc43)n2)cc1 (configuration not stated)	6	.	.	.	.	.	135.0	.	92.0%	162.5%	KCNQ1 ephys val=.
Cc1ccc(C(=O)Nc2nc(=O)n(C(=O)CC(C)C)s2)cc1	6	.	.	.	.	.	33.5	.	.	.
CCOc1ccc(NC(=O)COC(=O)CN2CCCCCC2=O)cc1	/	/	/	/	.	/	/	/	/	/
O=C(O)C(Cc1ccccc1)N1C(=O)/C(=C/c2cccnc2)SC1=S (configuration not stated)	.	.	.	.	.	.	/	/	/	/
Cc1ccc(S(=O)(=O)CCC(=O)OCC(=O)NC(C)c2ccc(F)cc2)cc1 (configuration not stated)	/	/	/	/	.	/	/	/	/	/
Cc1cc(C)cc(NC(=O)Cn2c(=O)oc3cc(S(=O)(=O)N4CC(C)CC(C)C4)ccc32)c1 (configuration not stated)	7	.	.	.	.	.	37	.	67%	.
CC(NC(=O)Nc1nnc(C(F)(F)F)s1)(C(F)(F)F)C(F)(F)F	7	.	.	.	.	.	.	.	.	.
O=C1c2[nH]nc(-c3ccccc3O)c2C(c2cccc(Cl)c2)N1Cc1ccco1 (configuration not stated)	.	.	.	.	.	.	/	/	/	/
COc1cc(OC)cc(-c2nnc(NC(=O)CCS(=O)(=O)c3ccc(C)cc3)o2)c1	.	.	.	.	.	.	/	/	/	/
COc1ccccc1CC(Cc1nc2ccccc2[nH]1)c1nc2ccccc2[nH]1 (configuration not stated)	8	.	.	.	.	.	47.0	.	68.7%	46.5%

Compound activity: PubChem, Johns Hopkins Ion Channel Center
